Calls of active or inactive are those of the source. No cut-off for these calls is given here.
Columns and labels:
[1] = test system: MDA-MB-435; experiment: Cytotoxicity against human MDA-MB-435 assessed as growth inhibition at 10 uM by NCI protocol relative to control; type: functional, cell-based
In short: (§1)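 Run by NCI as a single-dose screen at 10 μM across the sixty-cell-line panel, which covers nine human tumour tissue types. The read-out is percent growth inhibition of treated cells relative to untreated cells.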

[2] = test system: SK-MEL-28; experiment: Cytotoxicity against human SK-MEL-28 assessed as growth inhibition at 10 uM by NCI protocol relative to control; type: functional; conditions: read-out: GI; in short: as §1
[3] = test system: SK-MEL-5; experiment: Cytotoxicity against human SK-MEL-5 assessed as growth inhibition at 10 uM by NCI protocol relative to control; type: functional; conditions: read-out: GI; in short: as §1
[4] = test system: UACC-257; experiment: Cytotoxicity against human UACC-257 assessed as growth inhibition at 10 uM by NCI protocol relative to control; type: functional; conditions: read-out: GI
In short: (§2)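 Run by the NCI under its standard protocol: one dose of 10 μM against a sixty-line panel from nine human tumour tissues. Result given as percent growth inhibition of treated cells relative to untreated cells.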

[5] = test system: UACC-62; experiment: Cytotoxicity against human UACC-62 assessed as growth inhibition at 10 uM by NCI protocol relative to control; type: functional; conditions: read-out: GI; in short: as §2
[6] = test system: IGROV-1; experiment: Cytotoxicity against human IGROVI assessed as growth inhibition at 10 uM by NCI protocol relative to control; type: functional; conditions: read-out: GI; in short: as §1
[7] = test system: OVCAR-4; experiment: Cytotoxicity against human OVCAR-4 assessed as growth inhibition at 10 uM by NCI protocol relative to control; type: functional; conditions: read-out: GI; in short: as §1
[8] = test system: OVCAR-8; experiment: Cytotoxicity against human OVCAR-8 assessed as growth inhibition at 10 uM by NCI protocol relative to control; type: functional; conditions: read-out: GI; in short: as §1
[9] = test system: NCI/ADR-RES; experiment: Cytotoxicity against human NCl/ADR-RES assessed as growth inhibition at 10 uM by NCI protocol relative to control; type: functional; conditions: read-out: GI; in short: as §1
[10] = test system: SK-OV-3; experiment: Cytotoxicity against human SK-OV-3 assessed as growth inhibition at 10 uM by NCI protocol relative to control; type: functional; conditions: read-out: GI; in short: as §1
[11] = test system: 786-0; experiment: Cytotoxicity against human 786-0 assessed as growth inhibition at 10 uM by NCI protocol relative to control; type: functional; conditions: read-out: GI; in short: as §1
[12] = test system: A498; experiment: Cytotoxicity against human A498 assessed as growth inhibition at 10 uM by NCI protocol relative to control; type: functional; conditions: read-out: GI; in short: as §1
[13] = test system: ACHN; experiment: Cytotoxicity against human ACHN assessed as growth inhibition at 10 uM by NCI protocol relative to control; type: functional; conditions: read-out: GI; in short: as §1
[14] = test system: CAKI-1; experiment: Cytotoxicity against human Caki1 assessed as growth inhibition at 10 uM by NCI protocol relative to control; type: functional; conditions: read-out: GI; in short: as §1
[15] = test system: RXF 393; experiment: Cytotoxicity against human RXF 393 assessed as growth inhibition at 10 uM by NCI protocol relative to control; type: functional; conditions: read-out: GI; in short: as §1
[16] = test system: SN12C; experiment: Cytotoxicity against human SN12C assessed as growth inhibition at 10 uM by NCI protocol relative to control; type: functional; conditions: read-out: GI; in short: as §2
[17] = test system: TK-10; experiment: Cytotoxicity against human TK-10 assessed as growth inhibition at 10 uM by NCI protocol relative to control; type: functional; conditions: read-out: GI; in short: as §2
[18] = test system: UO-31; experiment: Cytotoxicity against human UO31 assessed as growth inhibition at 10 uM by NCI protocol relative to control; type: functional; conditions: read-out: GI; in short: as §2
[19] = test system: PC-3; experiment: Cytotoxicity against human PC3 assessed as growth inhibition at 10 uM by NCI protocol relative to control; type: functional; conditions: read-out: GI; in short: as §1
[20] = test system: DU-145; experiment: Cytotoxicity against human DU-145 assessed as growth inhibition at 10 uM by NCI protocol relative to control; type: functional; conditions: read-out: GI; in short: as §1
[21] = test system: MCF7; experiment: Cytotoxicity against human MCF7 assessed as growth inhibition at 10 uM by NCI protocol relative to control; type: functional; conditions: read-out: GI; in short: as §1
[22] = test system: MDA-MB-231; experiment: Cytotoxicity against human MDA-MB-231 assessed as growth inhibition at 10 uM by NCI protocol relative to control; type: functional; conditions: read-out: GI; in short: as §1
[23] = test system: Hs-578T; experiment: Cytotoxicity against human HS 578T assessed as growth inhibition at 10 uM by NCI protocol relative to control; type: functional; conditions: read-out: GI; in short: as §1
[24] = test system: BT-549; experiment: Cytotoxicity against human BT-549 assessed as growth inhibition at 10 uM by NCI protocol relative to control; type: functional; conditions: read-out: GI; in short: as §1
[25] = test system: T47D; experiment: Cytotoxicity against human T-47D assessed as growth inhibition at 10 uM by NCI protocol relative to control; type: functional; conditions: read-out: GI; in short: as §2
[26] = test system: MDA-MB-468; experiment: Cytotoxicity against human MDA-MB-468 assessed as growth inhibition at 10 uM by NCI protocol relative to control; type: functional; conditions: read-out: GI; in short: as §1
[27] = test system: T47D; experiment: Cytotoxicity against human T47D cells assessed as reduction in cell viability after 3 hrs by MTT assay

COc1ccc(-c2csc(NC(=O)CN3CCN(c4cc(=O)[nH]c5ccc(F)cc45)CC3)n2)cc1
growth inhibition (GI) [1]: inactive
inhibition of growth at 10 µM [2]: 13.7%
inhibition of growth at 10 µM [3]: 25.4%
inhibition of growth at 10 µM [4]: 14.5%
inhibition of growth at 10 µM [5]: 28.1%
inhibition of growth at 10 µM [6]: 45.6%
inhibition of growth at 10 µM [7]: 25.1%
inhibition of growth at 10 µM [8]: 17.2%
inhibition of growth at 10 µM [9]: 20.5%
inhibition of growth at 10 µM [10]: 10.4%
inhibition of growth at 10 µM [11]: 19.3%
inhibition of growth at 10 µM [12]: 49.9%
inhibition of growth at 10 µM [13]: 27.7%
inhibition of growth at 10 µM [14]: 46.8%
inhibition of growth at 10 µM [15]: 20.3%
inhibition of growth at 10 µM [16]: 29.1%
inhibition of growth at 10 µM [17]: 31.8%
inhibition of growth at 10 µM [18]: 24.9%
inhibition of growth at 10 µM [19]: 35.8%
inhibition of growth at 10 µM [20]: 40%
inhibition of growth at 10 µM [21]: 28.4%
inhibition of growth at 10 µM [22]: 24.5%
inhibition of growth at 10 µM [23]: 32.9%
inhibition of growth at 10 µM [24]: 18.6%
inhibition of growth at 10 µM [25]: 69.2%
inhibition of growth at 10 µM [26]: 32%
IC50 [27]: 16.9 µM

— ChEMBL document CHEMBL4819122, “Novel 4-(piperazin-1-yl)quinolin-2(1H)-one bearing thiazoles with antiproliferative activity through VEGFR-2-TK inhibition” (Bioorg Med Chem, 2021)
